# TDP2 absorb: TDP2 (human) inhibition, absorbance primary screen. O95551. recombinant TDP2, T5PNP hydrolysis, p-nitrophenol absorbance 415 nm. inhibition, % at 12.8 µM. actives 0.34% (n = 370,000). AID 720702;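 active means inhibition above the mean of all tested compounds plus 3 SD, set per campaign, cut at about 25% in these data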;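 further: 0% = DMSO with enzyme and 100% = buffer with substrate but no TDP2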
# Target sequence (O95551 whole entry, looked up): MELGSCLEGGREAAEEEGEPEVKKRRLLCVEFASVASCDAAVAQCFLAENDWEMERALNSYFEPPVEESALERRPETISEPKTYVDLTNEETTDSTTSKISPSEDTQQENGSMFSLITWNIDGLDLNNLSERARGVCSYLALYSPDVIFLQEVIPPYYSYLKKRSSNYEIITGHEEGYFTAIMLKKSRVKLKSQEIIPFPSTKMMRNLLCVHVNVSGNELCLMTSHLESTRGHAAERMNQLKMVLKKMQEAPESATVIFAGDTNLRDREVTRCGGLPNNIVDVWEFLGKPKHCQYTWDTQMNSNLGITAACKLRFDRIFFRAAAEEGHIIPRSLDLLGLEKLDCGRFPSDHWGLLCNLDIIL
#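 Test system: Human TDP2 enzyme | Reagent: 5 mM T5PNP | Compound dosing: 12.8 µM single point, 1% DMSO | Incubation: Enzyme reaction with compound for 2 h at 37 °C | Technique: p-Nitrophenol epi absorbance | Read-out: % inhibition relative to enzyme-containing and enzyme-free wells | Benchmarks: High control without enzyme, low control DMSO plus TDP2 | Replicates: Singlicate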
# PAFAH1B3 inh: blocks human PAF acetylhydrolase 1B catalytic subunit 3; recombinant PAFAH1B3, FP-rhodamine probe, fluorescence polarization; actives 0.28% (n = 340,000); Q15102; inhibition, % at 3.39 µM;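 active means inhibition above the screen-wide average of all tested compounds plus 3 SD, cut at about 25% in these data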;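 further: 0% = enzyme with DMSO only and 100% = wells lacking PAFAH1B3 protein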
# Apaf1 inhib: human Apaf-1 inhibition. inhibition, % at 20 µM. O14727. actives 0.71% (n = 330,000). reconstituted apoptosome caspase-3 activity, DEVD-Rh110 fluorescence; active means inhibition of at least 40% at 20 µM;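 further: plate controls were DMSO wells for no effect and DEVD-CHO caspase inhibitor wells for full effect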
#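 System: Apoptosome proteins | Medium: Hepes pH 7.5 with detergent and BSA | Also added: Cytochrome c trigger plus (Z-DEVD)2-Rh110 caspase-3 substrate | Incubation: 30 min compound preincubation, 50 min activation, room temperature | Detection: Rhodamine 110 fluorescence at Ex 480/Em 540 nm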
# PAFAH1B2 inh: inhibitors of human PAFAH1B2; inhibition, % at 3.39 µM; P68402; actives 1.2% (n = 340,000); recombinant PAFAH1B2, FP-rhodamine activity probe, fluorescence polarization;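 active means inhibition above the mean of all tested compounds plus 3 SD, cut at about 24% in these data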;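 further: 0% = enzyme with DMSO and 100% = wells lacking PAFAH1B2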
# Target sequence (P68402 whole entry, looked up): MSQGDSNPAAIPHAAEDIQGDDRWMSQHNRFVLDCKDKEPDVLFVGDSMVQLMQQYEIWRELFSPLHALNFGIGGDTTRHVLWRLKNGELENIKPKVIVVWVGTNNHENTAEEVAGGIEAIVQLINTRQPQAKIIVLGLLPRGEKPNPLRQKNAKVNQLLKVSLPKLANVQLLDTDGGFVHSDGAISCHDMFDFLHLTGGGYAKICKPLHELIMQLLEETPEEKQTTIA
# PAFAH2 inh: inhibitors of human PAFAH2; recombinant PAFAH2, FP-rhodamine activity probe, fluorescence polarization; actives 0.99% (n = 340,000); Q99487; inhibition, % at 3.39 µM;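 active means inhibition above the mean over all tested compounds plus 3 SD, cut at about 30% in these data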;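 further: inhibitors block probe labeling of enzyme so polarization drops; 0% = enzyme with DMSO and 100% = wells lacking PAFAH2 protein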
# An asterisk follows results filed as active; nt = no result given. Only some compounds are listed: those with a hit (about 2.3% of all), similar ones and a draw of the others.
SMILES,TDP2 absorb,PAFAH1B3 inh,Apaf1 inhib,PAFAH1B2 inh,PAFAH2 inh
O=C(COC(=O)CC1CC2CCC1C2)Nc1cc([N+](=O)[O-])ccc1F (stereo not drawn),-4,10,-5,42*,49*
O=C(/C=C/c1ccc(-c2ccccc2)cc1)NC1=NCCS1,9,nt,nt,nt,nt
CCOc1cccc(-c2nnc3n2N=C(c2ccc(OC)cc2)CS3)c1,1,nt,nt,nt,nt
COc1ccccc1NC(=O)COC(=O)C12CC3CC(CC(Br)(C3)C1)C2,-4,16,12,30*,0
CC1CC(NS(=O)(=O)c2cccs2)CC(C)(C)C1 (stereo not drawn),-14,15,6,29*,8
O=C(NCC1CCCO1)c1ccc(COc2ccc(Cl)cc2)cc1 (stereo not drawn),-1,-2,7,29*,3
O=C(COC(=O)C1=COCCO1)Nc1ccccc1OC(F)F,9,3,-20,0,22
CCC[C@H](/C=C/C(=O)OC(C)(C)C)Sc1ccc(OC)cc1,3,nt,nt,nt,nt
COc1cc(N=C2C(=O)N3c4c(cccc42)C(C)=CC3(C)C)cc(OC)c1,-18,2,16,-2,3
CCCNC(=O)c1ccc2c(=O)c(O)c(-c3ccsc3)[nH]c2c1,nt,38*,-16,27*,-16
COc1ccc(C(=O)NC(=O)COC(=O)c2ccc3ncsc3c2)cc1,nt,nt,-14,nt,nt
CCN(CC)c1ccc(C=Nc2ccc(C)cc2C)c(O)c1,-5,4,5,0,2
CCCCCCCCN1C(=O)[C@@H](CC(=O)N2CCN(C(=O)c3ccco3)CC2)C[C@@]2(C(=O)OC)C1=C[C@H](C(C)C)O[C@@H]2C1CC1,-12,nt,nt,nt,nt
O=C(NNS(=O)(=O)c1ccc(Br)cc1)C1CCCCC1,-21,6,7,28*,7
O=S(=O)(c1ccc(Cl)cc1)N1CCN(C(=S)Nc2ccccc2F)CC1,-2,-5,15,25*,-3
O=c1cc(CSc2ccc(Cl)cc2)[nH]c2[nH]n(-c3ccccc3)c(=O)c12,5,6,16,45*,33*
O=C(O)COc1ccccc1C=NNC(=O)Cc1cc(=O)[nH][nH]1,-3,nt,nt,nt,nt
O=c1cc2c(=O)oc3cc(O)c(O)oc3c2c(O)c1O,-2,79*,nt,30*,62*
Cc1[nH]nc2c1C(c1ccc(Cl)cc1)C(C#N)=C(N)O2 (stereo not drawn),-4,8,1,28*,-3
CCN(CC)c1ccc(/C=C2/C(=O)N(c3ccc([N+](=O)[O-])cc3)N=C2N2CCOCC2)cc1,nt,nt,56*,nt,nt
COC(=O)CSc1ccc(S(=O)(=O)N2CCC(C)CC2)cc1[N+](=O)[O-],9,-5,3,27*,-4
COc1ccc(CNc2cc(C)ccn2)cc1,-4,2,11,1,6
CC(=O)C1CCC2C3CCC4=CC(=O)C=CC4(C)C3C(=O)CC12C (stereo not drawn),-1,7,nt,5,-11
Cc1cccc(C)c1NC(=O)C1CCCN1S(=O)(=O)c1cccc2cccnc12 (stereo not drawn),6,nt,nt,nt,nt
CC(NC(=O)COC(=O)COc1ccc(Cl)cc1)c1ccccc1 (stereo not drawn),-7,2,6,18,1
SMILES,TDP2 absorb,PAFAH1B3 inh,Apaf1 inhib,PAFAH1B2 inh,PAFAH2 inh
COC(=O)N/N=C/c1cc(N=Nc2ccccc2)ccc1O,-7,8,-9,6,8
CC(C)(C)C1CCc2c(sc(NC(=O)C3CC=CCC3C(=O)O)c2C#N)C1 (stereo not drawn),-19,10,14,59*,12
COC(=O)C1CN(Cc2cn(CCC3OCCO3)nn2)CCS(=O)(=O)N1Cc1ccc(Cl)cc1 (stereo not drawn),1,nt,nt,nt,nt
CCOC(=O)c1c(NC(=O)CSc2nnc(C)c(=O)[nH]2)sc2c1CCCC2,-7,3,8,68*,3
Cc1cc(SCC(=O)N/N=C/c2ccc(O)c(O)c2)nc2ccccc12,-8,15,8,-2,32*
Cc1ccnc(NCc2ccc(Br)cc2)c1,-6,9,-1,27*,3
CC(C)Cn1c(C23CC4CC(CC(C4)C2)C3)n[nH]c1=S,-6,-1,9,28*,5
CCOC(=O)C(CC(=O)O)=C(c1ccccc1)c1ccccc1,4,8,12,32*,5
CCN(CC)C(=O)CSc1nnc(-c2ccccn2)n1C,4,nt,nt,nt,nt
N#Cc1cc(Cl)c(N2CCOCC2)cc1C#N,1,3,-2,2,12
CN1CCN(CCCNC(=O)c2cc3c(-c4ccc(Cl)cc4)nn(C)c3s2)CC1,1,7,43*,7,1
N#C/C(=C\c1ccc(O)c(O)c1)C(=O)Nc1cccc2ncccc12,-9,15,2,10,49*
CCOC(=O)CC[C@H](NC(=O)[C@@H]1CC=C[C@@H]2CCN(Cc3ccc(Cl)cc3)C(=O)[C@@H]21)C(=O)OCC,-6,nt,nt,nt,nt
CN(NS(=O)(=O)c1ccc(Cl)cc1)c1ncc(C(F)(F)F)cc1Cl,6,5,3,28*,-2
O=C(OC12CCCN(C1)/C(=C/c1cccc(Cl)c1)C2)c1cccc(F)c1 (stereo not drawn),0,nt,nt,nt,nt
Cc1nn(CC(C)C(=O)N2CCN(S(=O)(=O)c3ccc(Cl)cc3)CC2)c(C)c1C (stereo not drawn),-1,-2,4,26*,3
CCCCOCCCNC(=O)C[C@@H]1C(=O)N(Cc2ccc(OC)cc2)/C2=C/CCCCC[C@@]21C(=O)OCC,3,nt,nt,nt,nt
CCC(C)Sc1cccc(-c2nc3ccc(C)cn3c2NC2CCCCC2)c1 (stereo not drawn),-7,6,28,-2,-7
Cc1noc(C)c1NC(=O)Nc1cccc2c1O[C@H](CN(C)C(=O)Nc1ccc3c(c1)OCO3)[C@@H](C)CN([C@H](C)CO)C2=O,-2,15,-4,4,14
O=C(CN(Cc1ccco1)C(=O)CNS(=O)(=O)c1ccc(Cl)cc1)NCc1ccc(F)cc1,-5,2,6,26*,22
O=S(=O)(c1ccc(F)cc1)N1CCN(C(=S)NCCc2ccccc2)CC1,5,3,-2,24*,-2
CCNc1cc2n(c(=O)n1)CCc1cc(OC)c(OC)cc1-2,2,5,-22,0,5
CCCC(=O)OC12CCCN(C1)/C(=C/c1cccc(N(C)C)c1)C2 (stereo not drawn),2,nt,nt,nt,nt
CN(C)S(=O)(=O)c1cc(NC(=O)COC(=O)C2COc3ccccc3O2)ccc1Cl (stereo not drawn),3,7,7,8,-2
CSCCC(NS(=O)(=O)c1cccc(C(F)(F)F)c1)C(=O)Nc1ccccc1N1CCCC1 (stereo not drawn),-2,3,11,26*,6

# Source: PubChem
